Measurements reported in ChEMBL document CHEMBL4038330, “Discovery of Potent Orally Active Protease-Activated Receptor 1 (PAR1) Antagonists Based on Andrographolide” (J Med Chem, 2017).

Experiments:
[1] = target: T1, Proteinase-activated receptor 1 (Homo sapiens, UniProt P25116); experiment: Antagonist activity at human PAR1 expressed in HEK293 cells co-expressing Galpha15 assessed as inhibition of haTRAP-induced calcium mobilization preincubated for 15 mins followed by haTRAP addition by calcium-4 dye based FLIPR assay; assay type: functional, cell-based
T1 sequence (P25116 whole entry): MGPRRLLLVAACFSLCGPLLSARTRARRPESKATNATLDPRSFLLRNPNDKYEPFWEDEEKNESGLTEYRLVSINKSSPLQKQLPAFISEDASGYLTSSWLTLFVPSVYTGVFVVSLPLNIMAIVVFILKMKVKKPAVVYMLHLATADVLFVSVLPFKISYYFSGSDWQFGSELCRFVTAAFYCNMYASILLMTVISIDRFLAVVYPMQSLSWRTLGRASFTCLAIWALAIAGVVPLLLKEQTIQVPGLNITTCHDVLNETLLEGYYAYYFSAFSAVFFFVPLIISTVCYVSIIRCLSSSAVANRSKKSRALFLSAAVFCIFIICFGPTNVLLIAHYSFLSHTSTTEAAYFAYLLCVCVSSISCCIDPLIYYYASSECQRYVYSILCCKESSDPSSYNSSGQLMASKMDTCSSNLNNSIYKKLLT

Cavia porcellus [2] = experiment: In vivo antagonist activity at PAR1 in guinea pig assessed as inhibition of TRAP-stimulated platelet aggregation at 10 mg/kg, po pretreated for 2 hrs followed by TRAP stimulation measured after 5 mins; assay type: functional
Cavia porcellus [3] = experiment: In vivo antagonist activity at PAR1 in guinea pig assessed as inhibition of thrombin-stimulated platelet aggregation at 10 mg/kg, po pretreated for 2 hrs followed by thrombin stimulation measured after 5 mins; assay type: functional
[4] = system: ADP-stimulated platelet aggregation; experiment: Toxicity in guinea pig assessed as inhibition of ADP-stimulated platelet aggregation at 10 mg/kg, po pretreated for 2 hrs followed by ADP stimulation measured after 5 mins; assay type: organism-based, Cavia porcellus; details: in vivo
[5] = system: collagen-stimulated platelet aggregation; experiment: Toxicity in guinea pig assessed as inhibition of collagen-stimulated platelet aggregation at 10 mg/kg, po pretreated for 2 hrs followed by collagen stimulation measured after 5 mins; assay type: organism-based, Cavia porcellus; details: in vivo
Plasma [6] = experiment: Stability in Wistar rat assessed as parent compound level in plasma at 10 mg/kg, po administered as single dose measured at 3 hrs post dose by LC-HRMS analysis; assay type: ADME, organism-based; details: in vivo
Method in brief: (§1)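 Rats dosed orally at 10 mg/kg or 5 mg/kg. Plasma taken at 3.0 h after dosing. Parent and metabolites detected by extracted ion chromatograms.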

Plasma [7] = experiment: (§2) Drug metabolism in Wistar rat plasma assessed as [M0+O] metabolite formation at 10 mg/kg, po administered as single dose measured at 3 hrs post dose by LC-HRMS analysis; assay type: ADME, organism-based; details: in vivo; method in brief: as §1
Plasma [8] = experiment: Drug metabolism in Wistar rat plasma assessed as [M0-2H] metabolite formation at 10 mg/kg, po administered as single dose measured at 3 hrs post dose by LC-HRMS analysis; assay type: ADME, organism-based; details: in vivo; method in brief: as §1
Plasma [9] = experiment: as §2, with “(1S,2S,4aS,5S,6R,8aR)-1-((E)-2-(5-(3-Fluorophenyl)pyridin-2-yl)vinyl)-6-hydroxy-5,8a-dimethyloctahydro-1H-spiro[naphthalene-2,2'-oxirane]-5-carboxylic acid” for “[M0+O]”; assay type: ADME, organism-based; details: in vivo; method in brief: as §1
Plasma [10] = experiment: Drug metabolism in Wistar rat plasma assessed as [M0+H2O] metabolite formation at 10 mg/kg, po administered as single dose measured at 3 hrs post dose by LC-HRMS analysis; assay type: ADME, organism-based; details: in vivo; method in brief: as §1
Plasma [11] = experiment: Drug metabolism in Wistar rat plasma assessed as [M0-CH2] metabolite formation at 10 mg/kg, po administered as single dose measured at 3 hrs post dose by LC-HRMS analysis; assay type: ADME, organism-based; details: in vivo; method in brief: as §1
Plasma [12] = experiment: Drug metabolism in Wistar rat plasma assessed as [M0-CH2+O] metabolite formation at 10 mg/kg, po administered as single dose measured at 3 hrs post dose by LC-HRMS analysis; assay type: ADME, organism-based; details: in vivo; method in brief: as §1

Row | Structure (SMILES) | IC50 [1] [µM] | further results
1 | CCOC(=O)N[C@@H]1CC[C@@H]2[C@@H](C1)C[C@H]1C(=O)O[C@H](C)[C@H]1[C@H]2/C=C/c1ccc(-c2cccc(F)c2)cn1 [VORAPAXAR] | 0.064 | inhibition in vivo at 10 mg/kg (Cavia porcellus [2]): 98.3%; inhibition in vivo at 10 mg/kg (Cavia porcellus [3]): 93.4%; inhibition at 5 min [4]: 3%; inhibition at 5 min [5]: 0.9%
2 | CC1CC[C@@H]2C(C)(C)[C@H](OC(N)=O)CC[C@@]2(C)[C@@H]1/C=C/c1ccc(-c2cccc(F)c2)cn1 (single isomer, unassigned) | 32 | 
3 | COC(=O)[C@]1(C)[C@H](OC(C)=O)CC[C@@]2(C)[C@H](/C=C/c3ccc(-c4cccc(F)c4)cn3)[C@@]3(CC[C@@H]21)CO3 | > 100 | 
4 | C[C@@]1(/C=C/c2ccc(-c3cccc(F)c3)cn2)[C@H]2CC[C@@H]3COC(=O)[C@H]3[C@]2(C)CC[C@@H]1O | > 100 | 
5 | CO[C@@H]1CC[C@]2(C)[C@H](CC[C@@]3(CO3)[C@H]2/C=C/c2ccc(-c3cccc(F)c3)cn2)[C@]1(C)CO | 14 | 
6 | C[C@]1(CO)[C@H]2CC[C@@]3(CO3)[C@@H](CCc3ccc(-c4cccc(C(F)(F)F)c4)cn3)[C@]2(C)CC[C@H]1O | 10 | 
7 | COC[C@@]1(C)[C@H]2CC[C@@]3(CO3)[C@@H](/C=C/c3ccc(-c4cccc(F)c4)cn3)[C@]2(C)CC[C@H]1O | 8.1 | 
8 | CC1(C)OC[C@@]2(C)[C@H]3CC[C@@]4(CO4)[C@@H](/C=C/c4ccc(-c5cccc(F)c5)cn4)[C@]3(C)CC[C@H]2O1 | > 100 | 
9 | C[C@@]1(C=O)[C@H](O)CC[C@@]2(C)[C@H](/C=C/c3ccc(-c4cccc(F)c4)cn3)[C@@H](C3SCCS3)CC[C@H]12 | > 100 | 
10 | C[C@@]1(/C=C/c2ccc(-c3cccc(F)c3)cn2)[C@H]2CC[C@@H]3COC(=O)[C@H]3[C@]2(C)CC[C@H]1OS(C)(=O)=O | > 100 | 
11 | C[C@@]12CC[C@@H](O)[C@@](C)(C3SCCS3)[C@H]1CCC(C1SCCS1)[C@H]2/C=C/c1ccc(-c2cccc(F)c2)cn1 (single isomer, unassigned) | > 100 | 
12 | CC(=O)O[C@@H]1CC[C@@]2(C)[C@H](/C=C/c3ccc(-c4cccc(F)c4)cn3)C(C)CC[C@@H]2C1(C)C (single isomer, unassigned) | > 100 | 
13 | CCCC(=O)O[C@@H]1CC[C@@]2(C)[C@H](/C=C/c3ccc(-c4cccc(F)c4)cn3)[C@@]3(CC[C@@H]2[C@]1(C)C(=O)OC)CO3 | > 100 | 
14 | C[C@]1(CN)[C@H]2CC[C@@]3(CO3)[C@@H](/C=C/c3ccc(-c4cccc(F)c4)cn3)[C@]2(C)CC[C@H]1O | 23 | 
15 | C[C@@]1(C=O)[C@H](O)CC[C@@]2(C)[C@H](/C=C/c3ccc(-c4cccc(F)c4)cn3)[C@@]3(CC[C@H]12)CO3 | 3 | Stability (Plasma [6]): Unstable
16 | CC(=O)O[C@@H]1CC[C@@]2(C)[C@@H]3C(=O)OC[C@H]3CC[C@@H]2[C@@]1(C)/C=C/c1ccc(-c2cccc(F)c2)cn1 | > 100 | 
17 | C[C@@]12CC[C@@H](O)[C@@](C)(C(=O)O)[C@H]1CC[C@@]1(CO1)[C@H]2/C=C/c1ccc(-c2cccc(F)c2)cn1 | 29 | 
18 | C[C@@]1(/C=C/c2ccc(-c3cccc(F)c3)cn2)[C@@H](OS(C)(=O)=O)CC[C@@]2(C)[C@@H]3C(=O)OC[C@H]3CC[C@H]12 | > 100 | 
19 | C[C@@]1(C=O)[C@H](O)CC[C@@]2(C)[C@H](/C=C/c3ccc(-c4cccc(F)c4)c[n+]3[O-])[C@@]3(CC[C@H]12)CO3 | > 100 | 
20 | C[C@]1(/C=C/c2ccc(-c3cccc(F)c3)cn2)[C@@H](OC(N)=O)CC[C@@]2(C)[C@@H]3C(=O)OC[C@H]3CC[C@H]12 | > 100 | 
21 | C[C@@]1(/C=C/c2ccc(-c3cccc(F)c3)cn2)[C@H]2CC[C@@H]3COC(=O)[C@H]3[C@]2(C)CC[C@H]1OC(N)=O | 12 | 
22 | CC1(C)OC[C@@]2(C)[C@H]3CC[C@@]4(CO4)[C@@H](/C=C/c4ccc(-c5cccc(C(F)(F)F)c5)cn4)[C@]3(C)CC[C@H]2O1 | > 100 | 

Row | Structure (SMILES) | IC50 [1] [µM] | further results
23 | CCOC(=O)O[C@@H]1CC[C@@]2(C)[C@H](/C=C/c3ccc(-c4cccc(F)c4)cn3)[C@@H](C)CC[C@@H]2C1(C)C | > 100 | 
24 | CC(=O)O[C@@H]1CC[C@@]2(C)[C@@H]3C(=O)OC[C@H]3CC[C@@H]2[C@]1(C)/C=C/c1ccc(-c2cccc(F)c2)cn1 | > 100 | 
25 | C[C@]1(CO)[C@H]2CC[C@@]3(CO3)[C@@H](CCc3ccc(-c4cccc(F)c4)cn3)[C@]2(C)CC[C@H]1O | 14 | 
26 | C[C@]1(CO)[C@H]2CC[C@@]3(CO3)[C@@H](/C=C/c3ccc(-c4cccc(C(F)(F)F)c4)cn3)[C@]2(C)CC[C@H]1O | 9.5 | 
27 | C[C@]1(CO)[C@H]2CC[C@@]3(CO3)[C@@H](/C=C/c3ccc(-c4cccc(F)c4)cn3)[C@]2(C)CC[C@H]1O | 9.1 | Drug metabolism (Plasma [7]): Metabolite_Detected; Drug metabolism (Plasma [8]): Metabolite_Detected; Drug metabolism (Plasma [9]): Metabolite_Detected; Drug metabolism (Plasma [10]): Metabolite_Detected; Drug metabolism (Plasma [11]): Metabolite_Detected; Drug metabolism (Plasma [12]): Metabolite_Detected; Stability (Plasma [6]): Unstable
28 | C[C@@]1(/C=C/c2ccc(-c3cccc(F)c3)cn2)[C@@H](OC(N)=O)CC[C@@]2(C)[C@@H]3C(=O)OC[C@H]3CC[C@H]12 | 20 | 
29 | COC(=O)[C@]1(C)[C@H](OC(N)=O)CC[C@@]2(C)[C@H](/C=C/c3ccc(-c4cccc(F)c4)cn3)[C@@]3(CC[C@@H]21)CO3 | 8.7 | 
30 | CC(=O)O[C@H]1CC[C@@]2(C)[C@@H]3C(=O)OC[C@H]3CC[C@@H]2[C@]1(C)/C=C/c1ccc(-c2cccc(F)c2)cn1 | > 100 | 
31 | C[C@@]1(/C=C/c2ccc(-c3cccc(F)c3)cn2)[C@H](O)CC[C@@]2(C)[C@@H]3C(=O)OC[C@H]3CC[C@H]12 | > 100 | 
32 | C[C@]1(/C=C/c2ccc(-c3cccc(F)c3)cn2)[C@H]2CC[C@@H]3COC(=O)[C@H]3[C@]2(C)CC[C@H]1OC(N)=O | 21 | 
33 | CC1CC[C@@H]2[C@](C)(C=O)[C@H](O)CC[C@@]2(C)[C@@H]1/C=C/c1ccc(-c2cccc(F)c2)cn1 (single isomer, unassigned) | 1.5 | 
34 | C[C@]1(C=O)[C@H](O)CC[C@@]2(C)[C@H](/C=C/c3ccc(-c4cccc(F)c4)c[n+]3[O-])[C@@]3(CC[C@H]12)CO3 | > 100 | 
35 | C[C@]1(CO)[C@H]2CC[C@](C)(O)[C@@H](/C=C/c3ccc(-c4cccc(F)c4)cn3)[C@]2(C)CC[C@H]1O | 55 | 
36 | CCCC(=O)O[C@@H]1CC[C@@]2(C)[C@H](/C=C/c3ccc(-c4cccc(F)c4)cn3)[C@@H](C)CC[C@@H]2C1(C)C | > 100 | 
37 | C[C@H]1CC[C@@H]2C(C)(C)C=CC[C@@]2(C)[C@@H]1/C=C/c1ccc(-c2cccc(F)c2)cn1 | > 100 | 
38 | C[C@]1(/C=C/c2ccc(-c3cccc(F)c3)cn2)[C@H]2CC[C@@H]3COC(=O)[C@H]3[C@]2(C)CC[C@@H]1O | 19 | 
39 | CCCC(=O)O[C@H]1CC[C@@]2(C)[C@@H]3C(=O)OC[C@H]3CC[C@@H]2[C@]1(C)/C=C/c1ccc(-c2cccc(F)c2)cn1 | > 100 | 
40 | CCCC(=O)O[C@@H]1CC[C@@]2(C)[C@@H]3C(=O)OC[C@H]3CC[C@@H]2[C@@]1(C)/C=C/c1ccc(-c2cccc(F)c2)cn1 | > 100 | 
41 | CC1CC[C@@H]2C(C)(C)[C@H](OS(C)(=O)=O)CC[C@@]2(C)[C@@H]1/C=C/c1ccc(-c2cccc(F)c2)cn1 (single isomer, unassigned) | 87 | 
42 | CNC[C@@]1(C)[C@H]2CC[C@@]3(CO3)[C@@H](/C=C/c3ccc(-c4cccc(F)c4)cn3)[C@]2(C)CC[C@H]1O | 17 | 
43 | C[C@]1(/C=C/c2ccc(-c3cccc(F)c3)cn2)[C@H](O)CC[C@@]2(C)[C@@H]3C(=O)OC[C@H]3CC[C@H]12 | > 100 | 
